Assay results as given in ChEMBL document CHEMBL3585272, “Syntheses and Antibacterial Activity of N-Acylated Ciprofloxacin Derivatives Based on the Trimethyl Lock” (ACS Med Chem Lett, 2015).
≈ marks a conversion by molar mass, not a printed value.

Experiments:
Format in all cases: functional
Acinetobacter baumannii [1] = assay: Antibacterial activity against Acinetobacter baumannii ATCC 17961 by broth microdilution method
How it was run: (§1)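 Broth microdilution in Mueller-Hinton broth No.2 (MHII) following CLSI guidelines. The MIC (μM) was read by visual end point. Each compound was tested in triplicate.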

Escherichia coli [2] = assay: Antibacterial activity against Escherichia coli X580 at 0.1 mM incubated for 24 hrs at 37 degC by agar diffusion assay; conditions: X580, 24 h, read-out: DIZ
How it was run: (§2)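 Agar well diffusion. 50 μL of a 0.1 mM solution in 1:9 DMSO/MeOH was added to 9 mm wells in Standard I nutrient agar or Mueller Hinton II agar. Plates were incubated at 37 °C for 24 h, or 44 h for M. vaccae, then inhibition zones were read. Unclear zones were scored separately.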

Micrococcus luteus [3] = assay: Antibacterial activity against Micrococcus luteus ATCC 10240 at 0.1 mM incubated for 24 hrs at 37 degC by agar diffusion assay; conditions: ATCC 10240, 24 h, read-out: DIZ; how it was run: as §2
Pseudomonas aeruginosa [4] = assay: Antibacterial activity against wild type Pseudomonas aeruginosa K799 assessed as unclear inhibition zone or inhibition zone with many colonies at 0.1 mM incubated for 24 hrs at 37 degC by agar diffusion assay; conditions: K799, 24 h, read-out: DIZ; how it was run: as §2
Staphylococcus aureus [5] = assay: Antibacterial activity against Staphylococcus aureus SG511 by broth microdilution method; how it was run: as §1
Escherichia coli [6] = assay: Antibacterial activity against Escherichia coli X580 assessed as unclear inhibition zone or inhibition zone with many colonies at 0.1 mM incubated for 24 hrs at 37 degC by agar diffusion assay; conditions: X580, 24 h, read-out: DIZ; how it was run: as §2
Pseudomonas aeruginosa [7] = assay: Antibacterial activity against Pseudomonas aeruginosa K799/61 assessed as unclear inhibition zone or inhibition zone with many colonies at 0.1 mM incubated for 24 hrs at 37 degC by agar diffusion assay; conditions: K799/61, 24 h, read-out: DIZ; how it was run: as §2
Escherichia coli [8] = assay: Antibacterial activity against Escherichia coli DC0 assessed as unclear inhibition zone or inhibition zone with many colonies at 0.1 mM incubated for 24 hrs at 37 degC by agar diffusion assay; conditions: DC0, 24 h, read-out: DIZ; how it was run: as §2
Bacillus subtilis [9] = assay: Antibacterial activity against Bacillus subtilis ATCC 6633 at 0.1 mM incubated for 24 hrs at 37 degC by agar diffusion assay; conditions: ATCC 6633, 24 h, read-out: DIZ; how it was run: as §2
Escherichia coli [10] = assay: Antibacterial activity against Escherichia coli DC2 by broth microdilution method; how it was run: as §1
Escherichia coli [11] = assay: Antibacterial activity against Escherichia coli DC0 by broth microdilution method; how it was run: as §1
Mycolicibacterium vaccae [12] = assay: Antibacterial activity against Mycobacterium vaccae IMET10670 by broth microdilution method; how it was run: as §1
Escherichia coli [13] = assay: Antibacterial activity against Escherichia coli DC2 at 0.1 mM incubated for 24 hrs at 37 degC by agar diffusion assay; conditions: DC2, 24 h, read-out: DIZ; how it was run: as §2
Pseudomonas aeruginosa [14] = assay: Antibacterial activity against wild type Pseudomonas aeruginosa K799 at 0.1 mM incubated for 24 hrs at 37 degC by agar diffusion assay; conditions: K799, 24 h, read-out: DIZ; how it was run: as §2
Acinetobacter baumannii [15] = assay: Antibacterial activity against Acinetobacter baumannii ATCC 17961 at 0.1 mM incubated for 24 hrs at 37 degC by agar diffusion assay; conditions: ATCC 17961, 24 h, read-out: DIZ; how it was run: as §2
Bacillus subtilis [16] = assay: Antibacterial activity against Bacillus subtilis ATCC 6633 by broth microdilution method; how it was run: as §1
Escherichia coli [17] = assay: Antibacterial activity against Escherichia coli DC0 at 0.1 mM incubated for 24 hrs at 37 degC by agar diffusion assay; conditions: DC0, 24 h, read-out: DIZ; how it was run: as §2
Pseudomonas aeruginosa [18] = assay: Antibacterial activity against wild type Pseudomonas aeruginosa K799 by broth microdilution method; how it was run: as §1
Micrococcus luteus [19] = assay: Antibacterial activity against Micrococcus luteus ATCC 10240 by broth microdilution method; how it was run: as §1
Pseudomonas aeruginosa [20] = assay: Antibacterial activity against Pseudomonas aeruginosa K799/61 at 0.1 mM incubated for 24 hrs at 37 degC by agar diffusion assay; conditions: K799/61, 24 h, read-out: DIZ; how it was run: as §2
Acinetobacter baumannii [21] = assay: Antibacterial activity against Acinetobacter baumannii ATCC 17961 assessed as unclear inhibition zone or inhibition zone with many colonies at 0.1 mM incubated for 24 hrs at 37 degC by agar diffusion assay; conditions: ATCC 17961, 24 h, read-out: DIZ; how it was run: as §2
Mycolicibacterium vaccae [22] = assay: Antibacterial activity against Mycobacterium vaccae IMET10670 at 0.1 mM incubated for 44 hrs at 37 degC by agar diffusion assay; conditions: IMET10670, 44 h, read-out: DIZ; how it was run: as §2
Pseudomonas aeruginosa [23] = assay: Antibacterial activity against Pseudomonas aeruginosa K799/61 by broth microdilution method; how it was run: as §1
Staphylococcus aureus [24] = assay: Antibacterial activity against Staphylococcus aureus SG511 at 0.1 mM incubated for 24 hrs at 37 degC by agar diffusion assay; conditions: SG511, 24 h, read-out: DIZ; how it was run: as §2
Mycolicibacterium vaccae [25] = assay: Antibacterial activity against Mycobacterium vaccae IMET10670 assessed as unclear inhibition zone or inhibition zone with many colonies at 0.1 mM incubated for 44 hrs at 37 degC by agar diffusion assay; conditions: IMET10670, 44 h, read-out: DIZ; how it was run: as §2

Compound	MIC (Acinetobacter baumannii [1])	MIC (Staphylococcus aureus [5])	MIC (Escherichia coli [10])	MIC (Escherichia coli [11])	MIC (Mycolicibacterium vaccae [12])	MIC (Bacillus subtilis [16])	MIC (Pseudomonas aeruginosa [18])	MIC (Micrococcus luteus [19])	MIC (Pseudomonas aeruginosa [23])	zone of inhibition at 100 µM (Escherichia coli [2])	zone of inhibition at 100 µM (Micrococcus luteus [3])	zone of inhibition at 100 µM (Escherichia coli [6])	zone of inhibition at 100 µM (Bacillus subtilis [9])	zone of inhibition at 100 µM (Escherichia coli [13])	zone of inhibition at 100 µM (Pseudomonas aeruginosa [14])	zone of inhibition at 100 µM (Acinetobacter baumannii [15])	zone of inhibition at 100 µM (Escherichia coli [17])	zone of inhibition at 100 µM (Pseudomonas aeruginosa [20])	zone of inhibition at 100 µM (Mycolicibacterium vaccae [22])	zone of inhibition at 100 µM (Staphylococcus aureus [24])	further results
CC1=C(Br)C(=O)C(C(C)(C)CC(=O)N2CCN(c3cc4c(cc3F)c(=O)c(C(=O)O)cn4C3CC3)CC2)=C(C)C1=O	0.78 µM (≈ 0.49 µg/mL)	0.1 µM (≈ 0.0628 µg/mL)	8.33 µM (≈ 5.24 µg/mL)	12.5 µM (≈ 7.86 µg/mL)	2 µM (≈ 1.26 µg/mL)	< 0.05 µM	5 µM (≈ 3.14 µg/mL)	1.56 µM (≈ 0.98 µg/mL)	2.5 µM (≈ 1.57 µg/mL)	33 mm	19 mm	40 mm	35 mm	24 mm	29 mm	18 mm	17 mm	29 mm	37 mm	25 mm	zone of inhibition at 100 µM (Pseudomonas aeruginosa [4]): 35 mm; zone of inhibition at 100 µM (Pseudomonas aeruginosa [7]): 38 mm; zone of inhibition at 100 µM (Escherichia coli [8]): 21 mm; zone of inhibition at 100 µM (Acinetobacter baumannii [21]): 23 mm
CC1=C(N)C(=O)C(C(C)(C)CC(=O)N2CCN(c3cc4c(cc3F)c(=O)c(C(=O)O)cn4C3CC3)CC2)=C(C)C1=O	0.6 µM (≈ 0.339 µg/mL)	< 0.05 µM	12.5 µM (≈ 7.06 µg/mL)	25 µM (≈ 14.1 µg/mL)	2 µM (≈ 1.13 µg/mL)	< 0.05 µM	2.5 µM (≈ 1.41 µg/mL)	12.5 µM (≈ 7.06 µg/mL)	5 µM (≈ 2.82 µg/mL)	31 mm	17 mm	37 mm	36 mm	23 mm	22 mm	24 mm	16 mm	31 mm	24 mm	31 mm	zone of inhibition at 100 µM (Pseudomonas aeruginosa [4]): 32 mm; zone of inhibition at 100 µM (Pseudomonas aeruginosa [7]): 35 mm; zone of inhibition at 100 µM (Escherichia coli [8]): 23 mm; zone of inhibition at 100 µM (Mycolicibacterium vaccae [25]): 30 mm; zone of inhibition at 100 µM (Acinetobacter baumannii [21]): 30 mm
CC1=C(N)C(=O)C(C(C)(C)CC(=O)O)=C(C)C1=O	–	–	–	–	–	–	–	–	–	0 mm	0 mm	–	0 mm	0 mm	0 mm	0 mm	0 mm	0 mm	0 mm	0 mm	–

Continued, in another order:

MIC (Acinetobacter baumannii [1])	MIC (Staphylococcus aureus [5])	MIC (Escherichia coli [10])	MIC (Escherichia coli [11])	MIC (Mycolicibacterium vaccae [12])	MIC (Bacillus subtilis [16])	MIC (Pseudomonas aeruginosa [18])	MIC (Micrococcus luteus [19])	MIC (Pseudomonas aeruginosa [23])	Compound	zone of inhibition at 100 µM (Escherichia coli [2])	zone of inhibition at 100 µM (Micrococcus luteus [3])	zone of inhibition at 100 µM (Escherichia coli [6])	zone of inhibition at 100 µM (Bacillus subtilis [9])	zone of inhibition at 100 µM (Escherichia coli [13])	zone of inhibition at 100 µM (Pseudomonas aeruginosa [14])	zone of inhibition at 100 µM (Acinetobacter baumannii [15])	zone of inhibition at 100 µM (Escherichia coli [17])	zone of inhibition at 100 µM (Pseudomonas aeruginosa [20])	zone of inhibition at 100 µM (Mycolicibacterium vaccae [22])	zone of inhibition at 100 µM (Staphylococcus aureus [24])	further results
0.39 µM (≈ 0.214 µg/mL)	< 0.05 µM	6.25 µM (≈ 3.43 µg/mL)	12.5 µM (≈ 6.87 µg/mL)	0.5 µM (≈ 0.275 µg/mL)	< 0.05 µM	1.25 µM (≈ 0.687 µg/mL)	0.2 µM (≈ 0.11 µg/mL)	2.5 µM (≈ 1.37 µg/mL)	CC1=CC(=O)C(C(C)(C)CC(=O)N2CCN(c3cc4c(cc3F)c(=O)c(C(=O)O)cn4C3CC3)CC2)=C(C)C1=O	32 mm	28 mm	40 mm	39 mm	27 mm	41 mm	26 mm	21 mm	35 mm	32 mm	33 mm	zone of inhibition at 100 µM (Pseudomonas aeruginosa [7]): 42 mm; zone of inhibition at 100 µM (Escherichia coli [8]): 29 mm; zone of inhibition at 100 µM (Mycolicibacterium vaccae [25]): 42 mm; zone of inhibition at 100 µM (Acinetobacter baumannii [21]): 32 mm
> 100 µM	> 100 µM	> 100 µM	> 100 µM	80 µM (≈ 18.9 µg/mL)	50 µM (≈ 11.8 µg/mL)	> 100 µM	50 µM (≈ 11.8 µg/mL)	> 100 µM	CC1=CC(=O)C(C(C)(C)CC(=O)O)=C(C)C1=O	0 mm	0 mm	–	0 mm	0 mm	0 mm	0 mm	0 mm	0 mm	0 mm	0 mm	–
